Source: the array DNA melting data of Ke et al. (doi:10.1101/2024.01.08.574731)

What was measured:
[1] = melting temperature; fluorescence melt of hairpins on a sequencing array, two-state fit, raised by 9.35 °C to match UV melts; conditions: sodium 0.088 M
Outline: (§1)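 Bootstrapped two-state fits yielded melting temperature and folding enthalpy for library hairpins. Cy3 fluorescence, with annealed Cy3 and quencher oligos, was imaged on a sequenced MiSeq flow cell in 50 mM Na-HEPES pH 8.0, 25 mM NaCl in 2.5 °C steps up to 60 °C, and normalised to pre-quench Cy3 and to control constructs. Four replicates were combined by inverse variance, and fitted temperatures were raised by 9.35 °C to match UV melts.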

[2] = folding enthalpy; higher = less favourable; fluorescence melt of hairpins on a sequencing array, two-state fit; conditions: sodium 0.088 M
Outline: as §1

Sequence	Tm [1]	folding enthalpy [2]
GCGACTGTTCGC ((((....))))	47.8 °C	-22.5 kcal/mol
GCGACTTTCGC ((((...))))	49 °C	-21.8 kcal/mol
GCGAGAAGTCGC ((((....))))	50.2 °C	-18.3 kcal/mol
GCGAGAATTCGC ((((....))))	55.3 °C	-21.8 kcal/mol
GCGAGAGGAAACTCTCAC (.(((((....))))).)	39 °C	-17.9 kcal/mol
GCGAGAGTCGC ((((...))))	55.5 °C	-11.3 kcal/mol
GCGAGATGTCGC ((((....))))	49.4 °C	-19.1 kcal/mol
GCGAGCAATCGC ((((....))))	62.2 °C	-23.8 kcal/mol
GCGAGCACGAAAGTGCGC (((..(((....))))))	56.9 °C	-8.47 kcal/mol
GCGAGCATCGC ((((...))))	62.1 °C	-21.8 kcal/mol
GCGAGCCTTCGC ((((....))))	53.9 °C	-31 kcal/mol
GCGAGCGAAAGCTAACGC ((((((....)))..)))	52.6 °C	-22.7 kcal/mol
GCGAGCGAAAGCTGCGC ((((((....))).)))	68.9 °C	-21.8 kcal/mol
GCGAGCGGAAACGCCCAC (.(.(((....))).).)	34.2 °C	-8.67 kcal/mol
GCGAGCGGAAACGCCCGC (((.(((....))).)))	58.4 °C	-35.4 kcal/mol
GCGAGGATTCGC ((((....))))	54.7 °C	-22.7 kcal/mol
GCGAGGCGAAAGCACCGC (((..((....))..)))	61.8 °C	-22.8 kcal/mol
GCGAGGCGAAAGCCAGGC ((..(((....)))..))	56.4 °C	-13.1 kcal/mol
GCGAGGCGAAAGCCCTGC ((..(((....)))..))	57.6 °C	-11.9 kcal/mol
GCGAGGCGAAAGCGACGC (((..((....))..)))	62.1 °C	-25.4 kcal/mol
GCGAGGCGAAAGCTACGC (((..((....))..)))	62 °C	-24.3 kcal/mol
GCGAGGCGAAAGCTCCGC (((..((....))..)))	60 °C	-25.2 kcal/mol
GCGAGGCTCGC ((((...))))	52.8 °C	-28.5 kcal/mol
GCGAGGGCTCGC ((((....))))	51 °C	-25.5 kcal/mol
GCGAGGGGAAACCCCCGC (((.(((....))).)))	59.6 °C	-27.5 kcal/mol

Sequence	Tm [1]	folding enthalpy [2]
GCGAGGGGAAACCTTCGC ((((.((....)).))))	56.3 °C	-35.4 kcal/mol
GCGAGGGTTCGC ((((....))))	49.3 °C	-15.7 kcal/mol
GCGAGGTTCGC ((((...))))	48.7 °C	-16.3 kcal/mol
GCGAGTACTCGC ((((....))))	56.6 °C	-30.6 kcal/mol
GCGAGTCGTCGC ((((....))))	53.1 °C	-22.3 kcal/mol
GCGAGTGGAAACGCTTGC ((.((.(....).)).))	48.6 °C	-22.3 kcal/mol
GCGAGTTTCGC ((((...))))	51 °C	-17.3 kcal/mol
GCGATAACTCGC ((((....))))	45.9 °C	-21.1 kcal/mol
GCGATAATCGC ((((...))))	44.4 °C	-20.7 kcal/mol
GCGATAATTCGC ((((....))))	48.2 °C	-23.5 kcal/mol
GCGATAGGAAACTATTGC ((.((((....)))).))	45.6 °C	-38.8 kcal/mol
GCGATAGTTCGC ((((....))))	50.4 °C	-21.8 kcal/mol
GCGATATTTCGC ((((....))))	50.1 °C	-23.2 kcal/mol
GCGATCATTCGC ((((....))))	50.7 °C	-26.6 kcal/mol
GCGATCCATCGC ((((....))))	57.2 °C	-27.3 kcal/mol
GCGATCCCGAAAGGGCGC (((..(((....))))))	56.3 °C	-20.6 kcal/mol
GCGATCCTCGC ((((...))))	50.3 °C	-20.9 kcal/mol
GCGATCGAAAGATAACGC ((((((....)))..)))	44.3 °C	-26.2 kcal/mol
GCGATCGAAAGATACCGC ((((((....)))..)))	37.2 °C	-23.8 kcal/mol
GCGATCGAAAGATCACGC ((((((....)))..)))	48.2 °C	-21.7 kcal/mol
GCGATCGAAAGATGTCGC ((((((....)))..)))	43 °C	-22.4 kcal/mol
GCGATCGGTCGC ((((....))))	48.5 °C	-31.6 kcal/mol
GCGATCGTCGC ((((...))))	45.9 °C	-20.2 kcal/mol
GCGATGATCGC ((((...))))	46 °C	-22.3 kcal/mol
GCGATGCCTCGC ((((....))))	50.4 °C	-20.5 kcal/mol

Sequence	Tm [1]	folding enthalpy [2]
GCGATGCGAAAGCATTGC ((.((((....)))).))	68.7 °C	-43.9 kcal/mol
GCGATGCGAAAGCCCCGC (((..((....))..)))	43.9 °C	-20.5 kcal/mol
GCGATGCGTCGC ((((....))))	64.5 °C	-20.1 kcal/mol
GCGATGGGAAACTGTCGC ((((..(....)..))))	49.2 °C	-47.3 kcal/mol
GCGATGGTCGC ((((...))))	47.8 °C	-7.34 kcal/mol
GCGATGTGTCGC ((((....))))	57 °C	-28.6 kcal/mol
GCGATGTTTCGC ((((....))))	51.4 °C	-22.9 kcal/mol
GCGATTACGAAAGTACGC (((..(((....))))))	43.4 °C	-26 kcal/mol
GCGATTAGTCGC ((((....))))	51.4 °C	-26.7 kcal/mol
GCGATTCATCGC ((((....))))	58.3 °C	-30.1 kcal/mol
GCGATTCGAAAGAACCGC (((.(((....))).)))	53.1 °C	-38.6 kcal/mol
GCGATTCGTCGC ((((....))))	54.5 °C	-28.4 kcal/mol
GCGATTGAAAAATCGC ((((((....))))))	64.8 °C	-40.7 kcal/mol
GCGATTGCTCGC ((((....))))	52.5 °C	-14.3 kcal/mol
GCGATTGGAAACGATTGC ((.((.(....).)).))	36.4 °C	-26.7 kcal/mol
GCGATTTCGAAAGAACGC (((..(((....))))))	36.9 °C	-24.2 kcal/mol
GCGCAACGAAAGTTCGC (((.(((....))))))	54.9 °C	-32 kcal/mol
GCGCAAGCGAAAGCTCGC (((..(((....))))))	45.7 °C	-12.8 kcal/mol
GCGCAAGGAAACTTGTGC ((.((((....)))).))	54.9 °C	-48.9 kcal/mol
GCGCACCGAAAGGTTCGC (((.(((....))).)))	61.4 °C	-40.3 kcal/mol
GCGCACGAAAGTGAACGC ((((((....)))..)))	54.5 °C	-31.2 kcal/mol
GCGCACGAAAGTGGACGC ((((((....)))..)))	55.4 °C	-32.7 kcal/mol
GCGCACGAAAGTGTCGC ((((((....))).)))	64.2 °C	-27.6 kcal/mol
GCGCACGGAAACGCGCAC (.((.((....)).)).)	52.4 °C	-13.7 kcal/mol
GCGCAGCCGAAAGGCCGC (((..(((....))))))	57.9 °C	-16.7 kcal/mol

Sequence	Tm [1]	folding enthalpy [2]
GCGCAGCGAAAGCCTCGC (((..((....))..)))	42.1 °C	-8.27 kcal/mol
GCGCAGCGAAAGCGTCGC (((..((....))..)))	58.9 °C	-13.3 kcal/mol
GCGCAGCGAAAGCTATGC ((..(((....)))..))	39.3 °C	-7.11 kcal/mol
GCGCAGCGAAAGCTCTGC ((..(((....)))..))	38.5 °C	-7.6 kcal/mol
GCGCAGGCGAAAGCCCGC (((..(((....))))))	60.1 °C	-16.7 kcal/mol
GCGCAGGGAAACCTACGC (((.(((....))).)))	50.1 °C	-39.9 kcal/mol
GCGCAGGGAAACCTGCAC (.(((((....))))).)	47.6 °C	-12.7 kcal/mol
GCGCATGCGAAAGCACGC (((..(((....))))))	54.6 °C	-13.7 kcal/mol
GCGCATGGAAACACACGC (((..((....))..)))	29.6 °C	-19.4 kcal/mol
GCGCCCCGAAAGGGCCGC (((.(((....))).)))	61.2 °C	-19.8 kcal/mol
GCGCCCGAAAGGGACGC ((((((....))).)))	68.1 °C	-27.1 kcal/mol
GCGCCCGAAAGGGCACGC ((((((....)))..)))	63.3 °C	-13.4 kcal/mol
GCGCCCGAAAGGGGCCGC ((((((....)))..)))	61.4 °C	-16.4 kcal/mol
GCGCCGCCGAAAGGCCGC (((..(((....))))))	56.3 °C	-15.2 kcal/mol
GCGCCGCGAAAGCCCCGC (((..((....))..)))	39 °C	-17.7 kcal/mol
GCGCCGCGAAAGCCGTGC ((.(.((....)).).))	52.1 °C	-20.5 kcal/mol
GCGCCGCGAAAGCGAAGC ((..(((....)))..))	64.8 °C	-32 kcal/mol
GCGCCGCGAAAGCGATGC ((..(((....)))..))	60.8 °C	-19.4 kcal/mol
GCGCCGCGAAAGCGCAGC ((..(((....)))..))	59.8 °C	-14.1 kcal/mol
GCGCCGCGAAAGCTCCGC (((..((....))..)))	44.9 °C	-16.8 kcal/mol
GCGCCGGGAAACCAGCGC ((((.((....)).))))	59.1 °C	-44.5 kcal/mol
GCGCCGTCGAAAGACCGC (((..(((....))))))	50.8 °C	-23.1 kcal/mol
